This note sets out measurements from ChEMBL document CHEMBL1128202, “Identification of a series of 3-(benzyloxy)-1-azabicyclo[2.2.2]octane human NK1 antagonists” (J Med Chem, 1995).

One assay deals with Substance-P receptor (Homo sapiens, UniProt P25103). The experiment in a line: Inhibition of binding of [125I]SP to the CHO cell line expressing human Tachykinin receptor 1. Type of assay: cell-based.
Assay [1] relates to Cavia porcellus. Kind of assay: Inhibition of SP-induced extravasation in the skin of guinea pig after oral administration of a dose of 10 (ug/kg). Type of assay: functional. The essentials: (§1)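 Guinea pigs given test compound (po or ip); dorsal skin shaved and Evans blue (0.5 mL, 2.5 g/100 mL saline) injected iv. 10 min later, SP (0.5 pmol in 0.1% HSA saline) injected intradermally; 1 h exposure, then CO2 euthanasia. 6-mm punch biopsies of injection sites; dye extracted overnight in formamide at 45 °C. Read-out: % inhibition of Evans blue leakage.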

Assay [2] deals with Cavia porcellus. Kind of assay: Inhibition of SP-induced extravasation in the skin of guinea pig after […] administration of a dose of 10 (ug/kg). Type of assay: functional. In a few lines:
as §1

The test system of assay [3] is Cavia porcellus. The experiment in a line: Inhibition of SP-induced extravasation in the skin of guinea pig after intraperitoneal administration of a dose of 10 (ug/kg). The assay is classed as functional. In a few lines: as §1
In assay [4] the test system is Cavia porcellus. Kind of assay: Inhibition of SP-induced extravasation in the skin of guinea pig after intraperitoneal administration of a dose of 3 (ug/kg). The assay is classed as functional. The essentials: as §1
The subject of assay [5] is Cavia porcellus. Kind of assay: Inhibition of SP-induced extravasation in the skin of guinea pig after intraperitoneal administration of a dose of 30 (ug/kg). The assay is classed as functional. In a few lines: as §1
Assay [6] concerns Cavia porcellus. The experiment in a line: Inhibition of SP-induced extravasation in the skin of guinea pig after intraperitoneal administration of a dose of 1 (ug/kg). The assay is classed as functional. The essentials:
as §1

Chain of Substance-P receptor (P25103 whole entry): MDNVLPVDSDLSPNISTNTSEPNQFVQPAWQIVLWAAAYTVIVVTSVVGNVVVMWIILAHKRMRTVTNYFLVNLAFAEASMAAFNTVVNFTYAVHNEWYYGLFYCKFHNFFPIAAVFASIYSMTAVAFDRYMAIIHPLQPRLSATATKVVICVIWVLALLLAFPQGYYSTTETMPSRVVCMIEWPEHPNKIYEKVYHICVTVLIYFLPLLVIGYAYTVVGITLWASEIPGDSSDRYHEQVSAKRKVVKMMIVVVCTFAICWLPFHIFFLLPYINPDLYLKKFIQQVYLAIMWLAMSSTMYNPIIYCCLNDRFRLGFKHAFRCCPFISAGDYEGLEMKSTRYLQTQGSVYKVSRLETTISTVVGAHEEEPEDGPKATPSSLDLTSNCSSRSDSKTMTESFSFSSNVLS

`FC(F)(F)c1cc(COC2C3CCN(CC3)C2C(c2ccccc2)C2CCCCC2)cc(C(F)(F)F)c1` (stereo not given) showed an IC50 at Substance-P receptor of 7.5 nM. Same read-out and setting: the value for `Clc1cccc(COC2C3CCN(CC3)C2C(c2ccccc2)c2ccccc2)c1` (stereo not given) was 62 nM; that for `Cc1ccc(C)c(COC2C3CCN(CC3)C2C(c2ccccc2)c2ccccc2)c1` (stereo not given) was 36 nM; that for `FC(F)(F)c1ccc(COC2C3CCN(CC3)C2C(c2ccccc2)c2ccccc2)cc1` (stereo not given) was 370 nM. For the compound `Clc1ccc(COC2C3CCN(CC3)C2C(c2ccccc2)c2ccccc2)cc1` (stereo not given), the IC50 on Substance-P receptor came out at 417 nM. As for `c1ccc(COC2C3CCN(CC3)C2C(c2ccccc2)c2ccccc2)cc1` (stereo not given), the IC50 on Substance-P receptor is 110 nM. On the same count and under the same terms, under `Cc1ccc(COC2C3CCN(CC3)C2C(c2ccccc2)c2ccccc2)cc1` (stereo not given) stands 246 nM; under `FC(F)(F)c1cc(COC2C3CCN(CC3)C2Cc2ccccc2)cc(C(F)(F)F)c1` (stereo not given), 103 nM. Take `Brc1ccccc1COC1C2CCN(CC2)C1C(c1ccccc1)c1ccccc1` (stereo not given): at Substance-P receptor, the IC50 amounted to 37 nM.

In turn, `Fc1cc(F)cc(COC2C3CCN(CC3)C2C(c2ccccc2)c2ccccc2)c1` (stereo not given) displayed an IC50 on Substance-P receptor of 33 nM. `FC(F)(F)c1cccc(COC2C3CCN(CC3)C2C(c2ccccc2)c2ccccc2)c1` (stereo not given) registered an IC50 on Substance-P receptor of 300 nM. This IC50 is about 9.1-fold higher than that of the compound before.

Take `N#Cc1ccc(COC2C3CCN(CC3)C2C(c2ccccc2)c2ccccc2)cc1` (stereo not given): the IC50 at Substance-P receptor was 950 nM.

On Substance-P receptor, `Fc1ccccc1COC1C2CCN(CC2)C1C(c1ccccc1)c1ccccc1` (stereo not given) returned an IC50 of 93 nM.

`Fc1cccc(COC2C3CCN(CC3)C2C(c2ccccc2)c2ccccc2)c1` (stereo not given) yielded an IC50 on Substance-P receptor of 37 nM. As for `Clc1ccccc1COC1C2CCN(CC2)C1C(c1ccccc1)c1ccccc1` (stereo not given), the IC50 on Substance-P receptor stood at 80 nM. Turning to `Cc1ccc(COC2C3CCN(CC3)C2C(c2ccccc2)c2ccccc2)cc1C` (stereo not given), the IC50 at Substance-P receptor was found to be 172 nM. On the same count and under the same terms, under `Fc1ccc(COC2C3CCN(CC3)C2C(c2ccccc2)c2ccccc2)cc1` (stereo not given) stands 252 nM. Same read-out and setting: under `Fc1ccc(F)c(COC2C3CCN(CC3)C2C(c2ccccc2)c2ccccc2)c1` (stereo not given) stands 106 nM. In the case of `Cc1cc(C)cc(COC2C3CCN(CC3)C2Cc2ccccc2)c1` (stereo not given), the IC50 at Substance-P receptor amounted to 107 nM.

At Substance-P receptor, `FC(F)(F)c1ccccc1COC1C2CCN(CC2)C1C(c1ccccc1)c1ccccc1` (stereo not given) displayed an IC50 of 67 nM. On to `c1ccc(Oc2cccc(COC3C4CCN(CC4)C3C(c3ccccc3)c3ccccc3)c2)cc1` (stereo not given), for which the IC50 at Substance-P receptor turned out to be 62 nM. In turn, `COc1cccc(COC2C3CCN(CC3)C2C(c2ccccc2)c2ccccc2)c1` (stereo not given) showed an IC50 on Substance-P receptor of 56 nM. On the same count and under the same terms, under `Cc1cc(I)cc(COC2C3CCN(CC3)C2C(c2ccccc2)c2ccccc2)c1` (stereo not given) stands 0.32 nM.

On Substance-P receptor, `FC(F)(F)c1cc(CO[C@@H]2C3CCN(CC3)[C@H]2C(c2ccccc2)c2ccccc2)cc(C(F)(F)F)c1` gave an IC50 of 125 nM. Take `FC(F)(F)c1cc(CO[C@@H]2C3CCN(CC3)[C@@H]2C(c2ccccc2)c2ccccc2)cc(C(F)(F)F)c1`: the Inhibition in the assay with Cavia porcellus [1] is given as -17%. In addition, the IC50 on Substance-P receptor worked out at 300 nM. For `Cc1cc(COC2C3CCN(CC3)C2C(c2ccccc2)c2ccccc2)cc([Si](C)(C)C)c1` (stereo not given), the IC50 on Substance-P receptor worked out at 0.9 nM. On the same count and under the same terms, under `N#Cc1ccccc1COC1C2CCN(CC2)C1C(c1ccccc1)c1ccccc1` (stereo not given) stands 86 nM. Same read-out and setting: the value for `Cc1ccccc1COC1C2CCN(CC2)C1C(c1ccccc1)c1ccccc1` (stereo not given) was 150 nM; that for `Cc1cccc(COC2C3CCN(CC3)C2C(c2ccccc2)c2ccccc2)c1` (stereo not given) was 20 nM; that for `N#Cc1cccc(COC2C3CCN(CC3)C2C(c2ccccc2)c2ccccc2)c1` (stereo not given) was 127 nM.

In the case of `c1ccc(CN[C@H]2C3CCN(CC3)[C@H]2C(c2ccccc2)c2ccccc2)cc1`, the IC50 at Substance-P receptor was determined as 0.085 nM. Compared with the last compound, the IC50 is about 1500-fold lower. Still for that read-out and setting: the value for `O=[N+]([O-])c1cccc(COC2C3CCN(CC3)C2C(c2ccccc2)c2ccccc2)c1` (stereo not given) was 197 nM.

For the compound `FC(F)(F)c1cc(CO[C@H]2C3CCN(CC3)[C@@H]2C(c2ccccc2)c2ccccc2)cc(C(F)(F)F)c1`, the Inhibition in the assay with Cavia porcellus [1] was 70%. Moreover, the IC50 at Substance-P receptor was found to be 0.2 nM. In turn, `Clc1cc(Cl)cc(COC2C3CCN(CC3)C2C(c2ccccc2)c2ccccc2)c1` (stereo in doubt; 67) displayed an IC50 at Substance-P receptor of 3.5 nM. That is a single-digit nanomolar value. On Substance-P receptor, `Clc1cc(Cl)cc(COC2C3CCN(CC3)C2C(c2ccccc2)c2ccccc2)c1` (stereo in doubt; 68) yielded an IC50 of 9 nM. Still for that read-out and setting: the value for `FC(F)(F)c1cc(COC2C3CCN(CC3)C2C(c2ccccc2)c2ccccc2)cc(C(F)(F)F)c1` (stereo in doubt; 69) was 1.6 nM. Still for that read-out and setting: under `FC(F)(F)c1cc(COC2C3CCN(CC3)C2C(c2ccccc2)c2ccccc2)cc(C(F)(F)F)c1` (stereo in doubt; 70) stands 2.7 nM. For `Cc1cc(C)cc(COC2C3CCN(CC3)C2C(c2ccccc2)c2ccccc2)c1` (stereo in doubt; 72), in the assay with Cavia porcellus [1], the Inhibition is recorded as 45%. In addition, the IC50 at Substance-P receptor stood at 0.9 nM. `Cc1cc(C)cc(COC2C3CCN(CC3)C2C(c2ccccc2)c2ccccc2)c1` (stereo in doubt; 73): the Inhibition in the assay on Cavia porcellus [2] was found to be 89%; in the assay on Cavia porcellus [1], 40%. The compound further registered an IC50 on Substance-P receptor of 0.26 nM.

Consider `COc1cc(COC2C3CCN(CC3)C2C(c2ccccc2)c2ccccc2)cc(OC)c1` (stereo in doubt; 75), for which the IC50 on Substance-P receptor worked out at 9.3 nM. For the compound `COc1cc(COC2C3CCN(CC3)C2C(c2ccccc2)c2ccccc2)cc(OC)c1` (stereo in doubt; 76), the IC50 on Substance-P receptor came out at 8.3 nM. Still for that read-out and setting: under `COc1cc(C)cc(COC2C3CCN(CC3)C2C(c2ccccc2)c2ccccc2)c1` (stereo in doubt; 77) stands 1.9 nM; under `COc1cc(C)cc(COC2C3CCN(CC3)C2C(c2ccccc2)c2ccccc2)c1` (stereo in doubt; 78), 1.5 nM; under `Cc1cc(C)cc(COC2C3CCN(CC3)C2C(Cc2ccccc2)c2ccccc2)c1` (stereo in doubt; 85), 3.2 nM. Still for that read-out and setting: under `Cc1cc(C)cc(COC2C3CCN(CC3)C2C(Cc2ccccc2)c2ccccc2)c1` (stereo in doubt; 86) stands 23 nM; under `FC(F)(F)c1cc(COC2C3CCN(CC3)C2C(Cc2ccccc2)c2ccccc2)cc(C(F)(F)F)c1` (stereo in doubt; 87), 3.9 nM. Take `FC(F)(F)c1cc(COC2C3CCN(CC3)C2C(Cc2ccccc2)c2ccccc2)cc(C(F)(F)F)c1` (stereo in doubt; 88): the IC50 at Substance-P receptor came out at 425 nM. Same read-out and setting: the value for `FC(F)(F)c1cc(COC2C3CCN(CC3)C2C(Cc2ccccc2)c2ccccc2)cc(C(F)(F)F)c1` (stereo in doubt; 89) was 10 nM.

`Cc1cc(C)cc(COC2C3CCN(CC3)C2C(Cc2ccccc2)c2ccccc2)c1` (stereo in doubt; 90) came in with an IC50 on Substance-P receptor of 353 nM. `FC(F)(F)c1cc(CO[C@H]2C3CCN(CC3)[C@H]2C(c2ccccc2)c2ccccc2)cc(C(F)(F)F)c1` [L-709210]: the Inhibition in the assay with Cavia porcellus [3] is reported as 92%; with Cavia porcellus [4], 59%; in the assay on Cavia porcellus [5], 100%; in the assay on Cavia porcellus [1], 76%; with Cavia porcellus [6] it was 6%. Also, at Substance-P receptor, the IC50 stood at 0.2 nM.
